Experimental data from different studies.
Compare with care: the assays were run in different laboratories.
NT5E: 5'-nucleotidase (NT5E, Homo sapiens, UniProt P21589)
PDGFRA: Platelet-derived growth factor receptor alpha (PDGFRA, Homo sapiens, UniProt P16234)
XDH: Xanthine dehydrogenase/oxidase (XDH, Bos taurus, UniProt P80457)
MAP4K5: Mitogen-activated protein kinase kinase kinase kinase 5 (MAP4K5, Homo sapiens, UniProt Q9Y4K4)

SMILES | target | assay | conditions | quantity | result
Cc1cc(C)c(C#N)c(SCC(=O)Nc2ccon2)n1 | NT5E | enzyme activity, inhibitor | 10 µM | inhibition | 3%
NC/C(=C\F)COc1cccc(Cn2c(=S)[nH]c(=O)c3[nH]cnc32)c1 | Lactoperoxidase (LPO, Bos taurus, UniProt P80025) | enzyme activity, inhibitor | 20 µM | remaining activity | 14.2%
Cc1cc(C)c(C#N)c(SC=CC(=O)Nc2ccon2)n1 | NT5E | enzyme activity, inhibitor | 10 µM | inhibition | 34%
C#Cc1cnc(Nc2ccnc(CO)c2)nc1Nc1ccccc1S(C)(=O)=NC#N (stereo not drawn) | PDGFRA | cell-free assay | 1 µM | remaining signal | 58%
COC(=O)c1ccc(NC(=O)c2sc3nc(-c4ccccc4)cc(C(F)(F)F)c3c2N)cc1 | NT5E | enzyme activity, inhibitor, HPLC | 10 µM | inhibition | 94%
CC(=O)ON=C1C=CC(=C(C#N)c2ccccc2)C=C1 | Dual specificity tyrosine-phosphorylation-regulated kinase 1A (Dyrk1a, Rattus norvegicus, UniProt Q63470) | enzyme activity, inhibitor, ADP detection | 20 µM | activity vs control | 101%
O=C(NS(=O)(=O)c1ccccc1)c1cc2ccccc2n1Cc1ccc(Br)c2ccccc12 | XDH | enzyme activity, inhibitor, absorbance | 10 µM | inhibition | 20.3%
C1=C/COCc2cc(ccc2OCCN2CCCC2)Nc2nccc(n2)-c2cccc(c2)COC/1 | MAP4K5 | binding | 0.1 µM | remaining binding | 90%
N#Cc1ccc(NC(=O)Nc2ccccc2)cc1 | PDGFRA | cell-free assay, competition with immobilised ligand | 25 µM | remaining binding | 92%
CC(C)(O)c1coc(S(=O)(=O)NC(=O)c2cc3ccccc3n2Cc2ccc(Br)c3ccccc23)c1 | XDH | enzyme activity, inhibitor, absorbance | 10 µM | inhibition | 1.21%
Cc1cc(C)c(C#N)c(SCC(=O)Nc2cccnc2)n1 | NT5E | enzyme activity, inhibitor | 10 µM | inhibition | 5%
CCCCC(=O)Nc1ccc(-c2ccc3ncn(CCC)c(=O)c3c2)cn1 | MAP4K5 | binding, competition with immobilised ligand | 0.5 µM | remaining binding | 92%
Oc1ncnc2[nH]ncc12 | XDH | enzyme activity, inhibitor | 250 µg/mL | inhibition | 99.3%
COCCOCCOCCNC(=O)CSc1nc(-c2ccccc2)cc(C(F)(F)F)c1C#N | NT5E | enzyme activity, inhibitor | 10 µM | inhibition | -20%
COc1ccc2oc(-c3ccc4nc(N)oc4c3)c/c(=N\c3ccccc3NC(=O)CCN)c2c1 | Platelet-derived growth factor receptor alpha (PDGFRA, Homo sapiens, UniProt P16234, D842V) | enzyme activity, inhibitor | 1 µM | remaining activity | 91%
